# In paper PMC7227796 (ACS chemical neuroscience, 2020):
# Structures can show the parent of a compound that is named as a salt.
# Columns and labels:
# native KA receptors [1] = conditions: rat synaptosomes, [3H]KA; earlier work, ref [36],[38],[39]; cited from earlier work
# GluK3 = GluK3 (Rattus norvegicus, UniProt P42264); test: Radioligand binding at recombinant homomeric GluK3
# In short: (§1)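 Membranes from sf9 cells expressing rat homomeric GluK1, GluK2 or GluK3 were incubated in 50 mM Tris-HCl, pH 7.1, for 2 h at 4 °C. Radioligand was [3H]-(S)-NF608 for GluK1 and [3H]kainic acid for GluK2 and GluK3. Samples were filtered on GF/B, washed twice with ice-cold buffer, dried for 1 h at 70 °C and counted by scintillation. Ki came from 12–16-point triplicate curves. Single-point % specific binding is mean ± SD of three experiments, at 10 μM test compound where stated.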
# [2] = target: GluN1/GluN2B NMDA receptor (Rattus norvegicus, UniProt P35439+Q00960); test: Two-electrode voltage-clamp recordings, Xenopus oocytes expressing GluN1/GluN2B; assay type: cell-based
# In short: (§2)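 Xenopus oocytes were injected with rat GluN1-1a and GluN2A, 2B, 2C or 2D cRNA at a 1:2 ratio. Two-electrode voltage clamp was run 2–6 days later at room temperature and −40 mV. Bath was 90 NaCl, 1 KCl, 10 HEPES, 0.5 BaCl2, 0.01 EDTA (mM), pH 7.4. Currents were evoked by 1 μM glutamate plus 100 μM glycine, with test compound gravity-perfused. Hill fits gave IC50 per oocyte (5–6 oocytes). Ki was derived by Cheng-Prusoff using earlier glutamate EC50 values.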
# [3] = target: GluN1/GluN2A NMDA receptor (Rattus norvegicus, UniProt P35439+Q00959); test: Two-electrode voltage-clamp recordings, Xenopus oocytes expressing GluN1/GluN2A; assay type: cell-based
# In short: as §2
# [4] = target: GluN1/GluN2A NMDA receptor (Rattus norvegicus, UniProt Q00959); test: as above; assay type: cell-based; conditions: two-electrode voltage-clamp
# In short: as §2
# GluK2 = GluK2 (Rattus norvegicus, UniProt P42260); test: Radioligand binding at recombinant homomeric GluK2
# In short: as §1
# [5] = target: GluN1/GluN2D NMDA receptor (Rattus norvegicus, UniProt P35439+Q62645); test: Two-electrode voltage-clamp recordings, Xenopus oocytes expressing GluN1/GluN2D; assay type: cell-based
# In short: as §2
# GluK1 = GluK1 (Rattus norvegicus, UniProt P22756); test: Radioligand binding at recombinant homomeric GluK1
# In short: as §1
# [6] = target: GluN1/GluN2C NMDA receptor (Rattus norvegicus, UniProt P35439+Q00961); test: Two-electrode voltage-clamp recordings, Xenopus oocytes expressing GluN1/GluN2C; assay type: cell-based
# In short: as §2
# native KA receptors [7] = test: Radioligand binding at native KA receptors; conditions: rat synaptosomes, [3H]KA
# In short: (§3)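 Rat cortical synaptosomal membranes were labelled with 5 nM [3H]AMPA (AMPA), 5 nM [3H]KA (KA) or [3H]CGP39653 (NMDA). Test compound was run at 12–16 concentrations in triplicate, with three to six independent experiments. Cpm were fitted by nonlinear regression. Values are reported as pIC50 for AMPA and KA and as pKi for NMDA, each as mean with SEM.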
# native AMPA receptors = test: Radioligand binding at native AMPA receptors; conditions: rat synaptosomes, [3H]AMPA; for IC50: read-out: AMPA IC50, native iGluRs (synaptosomes)
# In short: as §3
# native NMDA receptors = test: Radioligand binding at native NMDA receptors; parameters: species or system rat; conditions: for NMDA pKi with SEM (in brackets) / Ki: rat synaptosomes, [3H]CGP-39653; for Ki: read-out: NMDA Ki, native iGluRs (synaptosomes)
# In short: as §3
# GluA2 = GluA2 (Rattus norvegicus, UniProt P19491); test: Radioligand binding at recombinant homomeric GluA2
# In short: (§4)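 Membranes from sf9 cells expressing rat homomeric GluA1 or GluA2 were incubated with [3H]-(S)-AMPA and test compound for 2 h at 4 °C. Buffer was 50 mM Tris-HCl, 0.1 M KSCN, 2.5 mM CaCl2, pH 7.2. Samples were filtered on GF/C, washed twice with ice-cold buffer and counted by scintillation. Competition curves used 12–16 concentrations in triplicate. Ki came from a one-site fit and nH from a four-parameter logistic fit.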
# GluA1 = GluA1 (Rattus norvegicus, UniProt P19490); test: Radioligand binding at recombinant homomeric GluA1
# In short: as §4
# Sequence of GluN1/GluN2A NMDA receptor (Rattus norvegicus, UniProt Q00959) (Q00959 23-1464, other chains not shown): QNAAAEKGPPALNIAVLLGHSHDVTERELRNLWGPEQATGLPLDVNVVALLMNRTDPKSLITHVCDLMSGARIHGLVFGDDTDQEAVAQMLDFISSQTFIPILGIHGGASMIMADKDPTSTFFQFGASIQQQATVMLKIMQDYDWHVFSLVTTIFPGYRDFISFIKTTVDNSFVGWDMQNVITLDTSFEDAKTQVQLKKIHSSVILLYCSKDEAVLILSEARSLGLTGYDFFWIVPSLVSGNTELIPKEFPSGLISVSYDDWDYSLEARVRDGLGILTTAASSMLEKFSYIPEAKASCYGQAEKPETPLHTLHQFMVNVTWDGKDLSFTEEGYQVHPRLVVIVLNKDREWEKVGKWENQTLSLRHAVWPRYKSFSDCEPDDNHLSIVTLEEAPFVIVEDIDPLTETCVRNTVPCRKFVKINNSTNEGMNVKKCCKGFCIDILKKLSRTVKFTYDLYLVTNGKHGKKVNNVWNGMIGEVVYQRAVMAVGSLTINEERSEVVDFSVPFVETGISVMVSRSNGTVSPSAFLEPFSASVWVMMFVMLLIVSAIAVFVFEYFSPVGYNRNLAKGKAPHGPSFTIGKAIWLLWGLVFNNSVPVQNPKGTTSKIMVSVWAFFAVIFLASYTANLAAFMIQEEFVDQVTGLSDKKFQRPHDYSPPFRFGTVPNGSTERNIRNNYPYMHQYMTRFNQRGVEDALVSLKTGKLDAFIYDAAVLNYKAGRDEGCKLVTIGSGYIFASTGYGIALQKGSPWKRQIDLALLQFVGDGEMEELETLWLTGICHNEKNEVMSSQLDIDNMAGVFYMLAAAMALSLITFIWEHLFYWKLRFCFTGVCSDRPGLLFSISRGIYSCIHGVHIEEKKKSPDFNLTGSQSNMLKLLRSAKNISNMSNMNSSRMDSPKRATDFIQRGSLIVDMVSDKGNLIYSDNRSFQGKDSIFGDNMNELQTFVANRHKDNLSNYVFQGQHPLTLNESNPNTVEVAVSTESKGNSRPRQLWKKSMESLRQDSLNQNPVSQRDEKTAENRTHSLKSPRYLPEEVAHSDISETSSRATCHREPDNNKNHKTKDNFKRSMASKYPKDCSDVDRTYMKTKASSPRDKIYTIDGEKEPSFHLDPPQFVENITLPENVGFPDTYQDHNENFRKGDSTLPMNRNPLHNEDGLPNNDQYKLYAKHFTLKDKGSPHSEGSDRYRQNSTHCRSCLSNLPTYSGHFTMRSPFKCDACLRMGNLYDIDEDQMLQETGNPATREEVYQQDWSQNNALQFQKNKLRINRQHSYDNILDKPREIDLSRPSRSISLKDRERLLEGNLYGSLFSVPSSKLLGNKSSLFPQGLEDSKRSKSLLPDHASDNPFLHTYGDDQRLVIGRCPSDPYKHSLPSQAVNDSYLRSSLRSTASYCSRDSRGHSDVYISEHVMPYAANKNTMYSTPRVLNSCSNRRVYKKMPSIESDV
# Sequence of GluN1/GluN2A NMDA receptor (Rattus norvegicus, UniProt P35439+Q00959) (Q00959 23-1464, other chains not shown): as above
# Sequence of GluK3 (P42264 32-919): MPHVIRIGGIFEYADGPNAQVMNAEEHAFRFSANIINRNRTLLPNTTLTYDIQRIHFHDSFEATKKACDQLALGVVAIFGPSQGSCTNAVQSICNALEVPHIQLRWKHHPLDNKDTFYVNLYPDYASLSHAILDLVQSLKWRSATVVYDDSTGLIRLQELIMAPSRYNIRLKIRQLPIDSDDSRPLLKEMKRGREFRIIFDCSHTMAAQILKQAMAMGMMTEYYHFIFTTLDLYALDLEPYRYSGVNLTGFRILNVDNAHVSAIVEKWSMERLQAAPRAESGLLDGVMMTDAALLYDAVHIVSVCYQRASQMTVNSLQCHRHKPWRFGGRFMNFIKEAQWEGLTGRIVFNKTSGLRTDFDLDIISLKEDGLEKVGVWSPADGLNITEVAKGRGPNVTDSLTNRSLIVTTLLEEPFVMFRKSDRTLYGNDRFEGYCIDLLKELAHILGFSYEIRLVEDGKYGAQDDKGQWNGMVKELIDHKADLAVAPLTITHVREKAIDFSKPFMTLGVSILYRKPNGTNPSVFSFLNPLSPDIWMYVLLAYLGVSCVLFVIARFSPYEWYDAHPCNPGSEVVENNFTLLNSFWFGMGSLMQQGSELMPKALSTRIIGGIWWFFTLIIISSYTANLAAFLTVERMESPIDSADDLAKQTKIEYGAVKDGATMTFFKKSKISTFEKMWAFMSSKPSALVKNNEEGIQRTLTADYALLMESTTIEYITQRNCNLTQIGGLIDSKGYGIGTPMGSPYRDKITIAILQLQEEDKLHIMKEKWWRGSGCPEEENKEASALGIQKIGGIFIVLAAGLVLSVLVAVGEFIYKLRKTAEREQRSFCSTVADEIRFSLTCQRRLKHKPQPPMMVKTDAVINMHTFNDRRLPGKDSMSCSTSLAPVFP
# Sequence of GluA2 (P19491 22-883): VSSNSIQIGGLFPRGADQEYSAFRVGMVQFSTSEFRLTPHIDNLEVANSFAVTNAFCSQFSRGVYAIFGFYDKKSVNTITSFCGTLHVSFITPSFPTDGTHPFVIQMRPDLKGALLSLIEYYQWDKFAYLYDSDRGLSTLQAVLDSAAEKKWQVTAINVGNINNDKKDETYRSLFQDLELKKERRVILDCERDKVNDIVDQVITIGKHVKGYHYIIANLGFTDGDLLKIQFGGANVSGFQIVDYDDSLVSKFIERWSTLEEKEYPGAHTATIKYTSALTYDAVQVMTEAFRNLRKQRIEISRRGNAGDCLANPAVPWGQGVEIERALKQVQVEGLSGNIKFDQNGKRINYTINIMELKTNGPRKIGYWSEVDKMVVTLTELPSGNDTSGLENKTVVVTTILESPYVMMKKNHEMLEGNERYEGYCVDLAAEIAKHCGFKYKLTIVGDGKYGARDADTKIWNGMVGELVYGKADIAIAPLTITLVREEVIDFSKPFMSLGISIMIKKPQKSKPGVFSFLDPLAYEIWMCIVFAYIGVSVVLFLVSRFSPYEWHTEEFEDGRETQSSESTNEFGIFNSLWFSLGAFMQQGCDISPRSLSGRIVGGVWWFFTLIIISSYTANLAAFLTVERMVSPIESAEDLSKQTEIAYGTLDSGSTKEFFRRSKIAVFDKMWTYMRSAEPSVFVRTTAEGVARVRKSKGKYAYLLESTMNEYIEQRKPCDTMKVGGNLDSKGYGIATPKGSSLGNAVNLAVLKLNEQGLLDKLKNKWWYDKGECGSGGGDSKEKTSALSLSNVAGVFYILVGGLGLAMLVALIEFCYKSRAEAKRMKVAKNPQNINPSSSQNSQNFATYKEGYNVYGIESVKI
Compound,"KA (IC50), native iGluRs (native KA receptors [1])",Ki (GluK3),IC50 [2],IC50 [3],selectivity for GluN1/2A over GluN1/2B and GluN1/2C [4],selectivity for GluN1/2A over GluN1/2D [4],Ki (GluK2),IC50 [5],Ki (GluK1),IC50 [6],"KA IC50, native iGluRs (synaptosomes) (native KA receptors [7])",KA pIC50 with SEM (in brackets) (native KA receptors [7]),AMPA pIC50 with SEM (in brackets) (native AMPA receptors),IC50 (native AMPA receptors),increase in affinity for native NMDA receptors (native NMDA receptors; compared to 4a),selectivity/preference for NMDA receptors over AMPA and KA receptors (native NMDA receptors; native receptors),NMDA pKi with SEM (in brackets) (native NMDA receptors),Ki (native NMDA receptors),Ki (GluA2),Ki (GluA1)
"Cl.O=C(O)c1cc([C@H]2CCN[C@@H]2C(=O)O)ccc1Br [4f, (2S,3R)-3-(4-Bromo-3-carboxyphenyl)pyrrolidine-2-carboxylic acid hydrochloride]",>100 µM,,,,,,,,,,,,,,,,,,,
"Cl.O=C(O)c1cc(C(=O)O)cc([C@H]2CCN[C@@H]2C(=O)O)c1 [5c, 5-((2S,3R)-2-Carboxypyrrolidin-3-yl)isophthalic acid hydrochloride]",,15.7 ± 3.1 µM,4.37 ± 0.17 µM,0.63 ± 0.01 µM,6 to 10 fold,32 to 34 fold,> 100 µM,21.2 ± 0.37 µM,12.5 ± 1.7 µM,6.27 ± 0.13 µM,63 µM,4.21 ± 0.05,4.45 ± 0.04,36 µM,9 fold,75 fold,6.32 ± 0.03,0.48 µM,,
"Cl.O=C(O)c1cc(-c2ccccn2)cc([C@H]2CCN[C@@H]2C(=O)O)c1 [5e, (2S,3R)-3-(3-Carboxy-5-(pyridin-2-yl)phenyl)pyrrolidine-2-carboxylic acid hydrochloride]",,6.4 ± 0.41 µM,,,,,> 100 µM,,20 ± 1.8 µM,,20 µM,4.71±0.05,4.40±0.05,40 µM,,,5.42±0.01,3.8 µM,55 µM,19 µM
"Cl.O=C(O)c1cc(-c2cncnc2)cc([C@H]2CCN[C@@H]2C(=O)O)c1 [5h, (2S,3R)-3-(3-Carboxy-5-(pyrimidin-5-yl)phenyl)pyrrolidine-2-carboxylic acid hydrochloride]",,13 ± 0.17 µM,,,,,100 µM,,100 µM,,>100 µM,,4.30±0.13,59 µM,,,4.98±0.01,10 µM,82.9 µM,22.7 µM
"Cl.O=C(O)c1cc(-c2ccncc2)cc([C@H]2CCN[C@@H]2C(=O)O)c1 [5g, (2S,3R)-3-(3-Carboxy-5-(pyridin-4-yl)phenyl)pyrrolidine-2-carboxylic acid hydrochloride]",,6.5 ± 0.92 µM,,,,,> 100 µM,,22 ± 2.3 µM,,25 µM,4.61±0.05,,27 µM,,,5.76±0.01,1.7 µM,33 µM,12 µM
"Cl.O=C(O)c1cc(-c2cccnc2)cc([C@H]2CCN[C@@H]2C(=O)O)c1 [5f, (2S,3R)-3-(3-Carboxy-5-(pyridin-3-yl)phenyl)pyrrolidine-2-carboxylic acid hydrochloride]",,5.9 ± 0.62 µM,,,,,> 100 µM,,25 ± 1.2 µM,,23 µM,4.65±0.03,4.57±0.13,29 µM,,,5.51±0.02,3.1 µM,40 µM,15 µM
"Cl.O=C(O)c1cc(-c2cnc(O)nc2)cc([C@H]2CCN[C@@H]2C(=O)O)c1 [5i, (2S,3R)-3-(3-Carboxy-5-(2-hydroxypyrimidin-5-yl)phenyl)pyrrolidine-2-carboxylic acid hydrochloride]",,16 ± 0.98 µM,,,,,> 100 µM,,76 ± 1.8 µM,,>100 µM,,4.92±0.13,13 µM,,,5.39±0.03,4.1 µM,56 µM,10 µM
"O=C(O)c1ccc([C@H]2CCN[C@@H]2C(=O)O)cc1C(=O)O [4h, 4-((2S,3R)-2-Carboxypyrrolidin-3-yl)phthalic acid tri sodium salt]",,> 100 µM,4.24 ± 0.13 µM,0.75 ± 0.03 µM,6 to 10 fold,32 to 34 fold,> 100 µM,24.3 ± 1.46 µM,> 100 µM,5.17 ± 0.12 µM,>100 µM,,,> 100 µM,,,5.88 ± 0.06,1.3 µM,,
"Cl.O=C(O)c1cccc([C@H]2CCN[C@@H]2C(=O)O)c1 [4a, (2S,3R)-3-(3-Carboxyphenyl)pyrrolidine-2-carboxylic acid hydrochloride]",22 µM,,34.5 ± 0.97 µM,11.8 ± 0.23 µM,,,,> 100 µM,,91.2 ± 2.6 µM,,,,,,,,,,
